The test system of test [1] is Mus musculus. Put plainly: Weight change in g when a dose of 100 mg/kg (iv) to P388 leukemia model. The class given is functional. An outline of the steps: (§1)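 Mice (10 per group) were inoculated ip at D0 with 10^6 P388 leukemia cells and given a single iv dose at D1. Read-outs were weight change (g), median survival day, T/C % versus controls and survivors at D30.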

The subject of test [2] is Mus musculus. Put plainly: Weight change in g when a dose of 10 mg/kg administered intraperitoneally to B16 melanoma infected mice. Format: functional. As to conditions: route intraperitoneal. In short, it runs like this:
(§2)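 Hybrid BDF1 mice were inoculated ip at D0 with 0.5 mL of B16 melanoma homogenate (1 g tumor in 10 mL physiological serum). Drug was given ip daily on days 1-9, with cis-platinum 0.5 mg/kg as positive control on the same schedule.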

For test [3], the system named is Mus musculus. In words: Median survival day of B16 melanoma infected mice, when a dose of 10 mg/kg administered intraperitoneally. The class given is functional. As to conditions: route intraperitoneal. An outline of the steps: (§3)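 B16 melanoma in hybrid BD F1 mice. At D0 each mouse was inoculated ip with 0.5 mL of homogenate made from 1 g of tumour in 10 mL of physiological serum. Compounds were given ip daily at the stated doses for 9 days (D1-9), with cis-platinum 0.5 mg/kg under the same schedule as positive control.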

Test [4] concerns Mus musculus. Put plainly: Median survival day of P388 leukemia infected mice, when a dose of 5 mg/kg administered intraperitoneally. As to conditions: route intraperitoneal. The class given is functional. An outline of the steps: (§4)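 P388 leukaemia in CDF1 hybrid mice, 10 per group. At D0, 10^6 viable cells were inoculated ip, followed by a single ip dose of drug in distilled water on D1. Weight change, median survival day, T/C (treated/control median survival × 100) and survivors at D30 were recorded. Controls were 20 mice.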

The subject of test [5] is Mus musculus. Put plainly: […] in C38 adenocarcinoma cell line when a dose of 50 mg/kg administered intravenously in mice. Format: functional, MC-38. As to conditions: route intravenous. An outline of the steps:
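C38 colon adenocarcinoma in hybrid BD F1 mice, 10 per test. A standard 3-mm³ tumour fragment was implanted sc. Drugs were given iv at the stated doses on D1 or on D2 + D9, following the Geran et al. NCI protocol.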

Test [6] deals with Mus musculus. Put plainly: Median survival day in P388 cell line when a dose of 50 mg/kg administered intravenously to mice. Format: functional. As to conditions: route intravenous. In short, it runs like this: (§5)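 P388 leukaemia in CDF1 hybrid mice, 10 per group. At D0, 10^6 viable cells were inoculated ip, followed by a single iv dose on D1. Weight change, median survival day, T/C (treated/control median survival × 100) and survivors at D30 were recorded.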

For test [7], the system named is Mus musculus. In words: Antitumor activity against P388 cells at a dose of 50 mg/kg administered intravenously to mice. Format: functional. As to conditions: route intravenous. In short, it runs like this: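 P388 (10^6 cells) or L1210 (10^5 cells) leukemia was inoculated ip in mice at D0, followed by a single iv drug treatment on D1. Weight change was recorded. T/C % = median survival day of treated / controls × 100; survivors noted at D30; 10-15 mice per group.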

The subject of test [8] is Mus musculus. Put plainly: In vivo toxicity test on P388 cells at a dose of 100 mg/kg administered intravenously to mice. Format: functional. The conditions noted are these: route intravenous. An outline of the steps:
as §1

In test [9] the test system is Mus musculus. Put plainly: Weight change in g when a dose of 5 mg/kg administered intraperitoneally to B16 melanoma infected mice. The class given is functional. As to conditions: route intraperitoneal. An outline of the steps:
as §2

Test [10] concerns Mus musculus. In words: Survivors at day 30 when a dose of 20 mg/kg administered to P388 leukemia model when tested in 10 mice. Format: functional. An outline of the steps: as §4
Test [11] relates to Mus musculus. Put plainly: Survivors at day 60 when a dose of 5 mg/kg to B16 melanoma infected when tested in 10 mice. Format: functional.
Test [12] relates to Mus musculus. In words: Weight change in g at a dose of 50 mg/kg intravenous administration to P388 leukemia model. The class given is functional. An outline of the steps: as §1
Test [13] has as its system Mus musculus. Put plainly: Median survival day of B16 melanoma infected mice, when a dose of 1.25 mg/kg administered intraperitoneally. The conditions noted are these: route intraperitoneal.
In test [14] the test system is Mus musculus. Put plainly: Weight change in g when a dose of 5 mg/kg administered intraperitoneally in B-16 melanoma infected mice. Format: functional. The conditions noted are these: route intraperitoneal. In short, it runs like this:
as §2

In test [15] the test system is Mus musculus. Put plainly: Antitumor activity against P388 leukemia in mice at a dose of 1.25 mg/kg administered intraperitoneally for 5 days. As to conditions: route intraperitoneal. Format: functional. An outline of the steps:
(§6)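 CDF1 hybrid male or female mice, 10 per group, were inoculated ip with 10^6 viable P388 cells on day 0. Drugs in distilled water were given ip (0.1 mL/10 g body weight) daily D1-5. Vehicle, 5-fluorouracil and BD 84 were given the same way. T/C = median survival day of treated / controls × 100; T/C > 128% was significant; cures counted at D60.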

Test [16] has as its system Mus musculus. In words: Weight change in g when a dose of 20 mg/kg administered intraperitoneally in B-16 melanoma infected mice. Format: functional. As to conditions: route intraperitoneal. In short, it runs like this: as §2
The test system of test [17] is Mus musculus. In words: Antitumor activity against P388 leukemia in mice at a dose of 15 mg/kg administered intraperitoneally for 5 days. Format: functional. The conditions noted are these: route intraperitoneal. In short, it runs like this: as §6
The test system of test [18] is Mus musculus. Put plainly: Median survival day in L1210 leukemia mice model when a dose of 20 mg/kg administered intravenously. Format: functional. The conditions noted are these: route intravenous. In short, it runs like this:
(§7)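 L1210 leukaemia in CDF1 hybrid male or female mice, 10 per group. At D0, 10^5 viable cells were inoculated ip, followed by a single iv dose on D1. Median survival day was recorded, and T/C was calculated as treated/control median survival × 100.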

Test [19] relates to Mus musculus. In words: Median survival day of B16 melanoma infected mice when a dose of 1.25 mg/kg administered intraperitoneally. Format: functional. As to conditions: route intraperitoneal. In short, it runs like this: as §3
Test [20] concerns Mus musculus. In words: Median survival day of B16 melanoma infected mice when a dose of 2.5 mg/kg administered intraperitoneally. Format: functional. The conditions noted are these: route intraperitoneal. An outline of the steps:
as §3

In test [21] the test system is Mus musculus. In words: Median survival day of B16 melanoma infected micee when a dose of 5 mg/kg administered intraperitoneally. The class given is functional. The conditions noted are these: route intraperitoneal. In short, it runs like this:
as §3

In test [22] the test system is Mus musculus. In words: Median tumoral volume of C38 adenocarcinoma model when a dose of 100 mg/kg administered intravenously on D1 to mice. The class given is functional. As to conditions: route intravenous. In short, it runs like this: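 Geran protocol in hybrid BDF1 mice, 10 per test, implanted sc with a standard 3-mm³ fragment of C38 colon adenocarcinoma. Drug was given iv at the stated doses on D1, or on D2 + D9, and tumor growth was followed.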

In test [23] the test system is Mus musculus. In words: Median survival day in L1210 leukemia mice model when a dose of 40 mg/kg administered intravenously. The class given is functional. The conditions noted are these: route intravenous. An outline of the steps: as §7
The test system of test [24] is Mus musculus. In words: Median survival day in P388 leukemia model when a dose of 50 mg/kg administered intravenously to mice. The class given is functional. As to conditions: route intravenous. An outline of the steps:
as §5

Test [25] concerns Mus musculus. In words: In vivo toxicity test on P388 cells at a dose of 100 mg/kg administered intravenously to P388 leukemia mice model. Format: functional. The conditions noted are these: route intravenous. An outline of the steps: as §1
Test [26] deals with Mus musculus. Put plainly: Weight change in g when a dose of 50 mg/kg intravenous administration to P388 leukemia mice model. The class given is functional. An outline of the steps: as §1
For test [27], the system named is Mus musculus. In words: Survivors at day D30 when a dose of 20 mg/kg administered intravenously to L1210 leukemia mice model; 0/10. Format: functional. As to conditions: route intravenous.
For test [28], the system named is Mus musculus. In words: Survivors at day D32 when a dose of 75 mg/kg administered intravenously to C38 adenocarcinoma mice models; 10/10. Format: functional. The conditions noted are these: route intravenous. In short, it runs like this:
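Hybrid BDF1 mice, 10 per test, were implanted sc with a standard 3-mm³ fragment of C38 colon adenocarcinoma. Drug was given iv either on D1 alone or on D2 and D9. Animals were followed per NCI (Geran) protocol.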

Test [29] has as its system Mus musculus. Put plainly: Survivors at day 30 when a dose of 40 mg/kg to P388 leukemia model; 1/10. The class given is functional.
Test [30] relates to Mus musculus. In words: Weight change in g when a dose of 10 mg/kg administered intraperitoneally B16 melanoma infected mice. Format: functional. As to conditions: route intraperitoneal. In short, it runs like this:
as §2

The test system of test [31] is Mus musculus. In words: Antitumor activity against C38 adenocarcinoma cells at a dose of 100 mg/kg administered intravenously on D1 to mice; tumor volume at D38 (T/C). The conditions noted are these: route intravenous.

Molecules are shown by their SMILES.

In general, T/C refers to the ratio of treated to control. As for `Cc1cnc(NCCCN(C)C)c2c3cc(O)ccc3n(C)c12`, the Weight change is reported as -0.25 g in test [1], -1.9 g in test [2], -0.2 g in test [9] and 0.5 g in test [12]. The Median survival day amounted to 11.75 in test [3], 19.75 in test [4], 17.75 in test [6] and 29.75 in [13]. Further, the Median tumoral volume in test [5] is given as 0 cm*3. The T/C in [7] is given as 163%; in test [8], 236%. Besides, the Survivors in test [10] and in test [11] was 1 each time.

Consider `CCN(CC)CCCNc1[nH]cc(C)c2nc3ccc(O)cc3c1-2`, for which the Weight change in test [14] was -0.1 g; in test [16], -0.8 g. The T/C in test [15] was found to be 153%; in test [17], 208%.

As for `CCN(CC)CCCNc1ncc(C)c2c1c1cc(O)ccc1n2C`, the Median survival day is reported as 11.8 in [18]; 32.25 in test [19]; 35.25 in test [20]; 41.25 in [21]; 13.3 in test [23]; 19 in test [24]. In addition, the Median tumoral volume in [22] is 3.24 cm*3. In test [25], this molecule had a T/C of 223%. In addition, the Weight change is -0.7 g in [26] and -1 g in [30]. Besides, the Survivors in test [27] is 0; in test [28], 10; in test [29], 1. In [31], this molecule gave a Tumor volume of 36%.

Values taken from ChEMBL document CHEMBL1124035, “1-Amino-substituted 4-methyl-5H-pyrido[4,3-b]indoles (gamma-carbolines) as tricyclic analogues of ellipticines: a new class of antineoplastic agents” (1988).
